Legend:
[1] = Inhibition of HIV1 LAI reverse transcriptase 65R mutant by heteropolymeric DNA polymerase assay; design: species or system Human immunodeficiency virus 1
Summary of the method: (§1)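 Purified p66/p51 HIV-1 RT, or p66 homodimer for 65R, at 30–100 pM (about 1.5–4.5 mU/well). Plate-bound 18-mer DNA primer on a 50-base 5′-A12-(GTCA)5-3′ DNA template. dATP, dGTP, dCTP and BrdUTP at 1.0 μM each, no ATP. Buffer: HEPES 50 mM pH 7.3, 10 mM MgCl2. Incubation 180 min at 33°C, NaOH dehybridization, anti-BrdU-AP tracer, A405. IC50 from seven inhibitor concentrations, at least two experiments in duplicate.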

[2] = Inhibition of HIV1 LAI reverse transcriptase 65R mutant in presence of 5 mM ATP by heteropolymeric DNA polymerase assay; design: species or system Human immunodeficiency virus 1
Summary of the method: (§2)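 Heteropolymeric DNA polymerase assay with ATP added at 5 mM. Purified HIV-1 RT at 30–100 pM acts on a plate-bound DNA primer with a 5′-A12-(GTCA)5-3′ template. dATP, dGTP, dCTP and BrdUTP at 1.0 μM each. Incubation 180 min at 33°C. BrdUMP incorporation read via anti-BrdU-AP at 405 nm after NaOH dehybridization. IC50 from seven inhibitor concentrations, at least two experiments in duplicate.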

[3] = Inhibition of HIV1 reverse transcriptase 41L/67N/70R/184V/210W/215Y mutant by heteropolymeric DNA polymerase assay; design: species or system Human immunodeficiency virus 1; summary of the method: as §1
[4] = Inhibition of HIV1 reverse transcriptase wild type HXB2(a) by heteropolymeric DNA polymerase assay; design: species or system Human immunodeficiency virus 1
Summary of the method: (§3)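 Heteropolymeric assay without ATP: plate-bound 18-mer DNA primer (~110 nM) with 50-mer 5′-A12-(GTCA)5 template (190 nM). dATP, dGTP, dCTP and BrdUTP at 1.0 μM each, in HEPES 50 mM pH 7.3, MgCl2 10 mM. RT 30–100 pM, 33°C for 180 min, then NaOH dehybridization and anti-BrdU-AP tracer read at 405 nm. IC50 from seven triphosphate concentrations; two to four runs in duplicate.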

[5] = Inhibition of HIV1 reverse transcriptase 184V mutant by heteropolymeric DNA polymerase assay; design: species or system Human immunodeficiency virus 1; summary of the method: as §1
[6] = Inhibition of HIV1 reverse transcriptase wild type HXB2(a) in presence of 5 mM ATP by heteropolymeric DNA polymerase assay; design: species or system Human immunodeficiency virus 1
Summary of the method: (§4)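 Heteropolymeric DNA assay with 5 mM ATP added: immobilized 18-mer primer, 5′-A12-(GTCA)5 50-mer template, dATP/dGTP/dCTP/BrdUTP at 1.0 μM each, HEPES 50 mM pH 7.3, MgCl2 10 mM. RT 30–100 pM, incubated at 33°C for 180 min. NaOH strand separation, then anti-BrdU-AP detection at 405 nm. IC50 fitted from seven inhibitor concentrations; two to four runs in duplicate.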

[7] = Inhibition of HIV1 reverse transcriptase 41L/69S-SG/184V/210W/215Y mutant in presence of 5 mM ATP by heteropolymeric DNA polymerase assay; design: species or system Human immunodeficiency virus 1; summary of the method: as §2
[8] = Inhibition of HIV1 reverse transcriptase 184V mutant in presence of 5 mM ATP by heteropolymeric DNA polymerase assay; design: species or system Human immunodeficiency virus 1; summary of the method: as §2
[9] = Inhibition of HIV1 reverse transcriptase 75I/77L/116Y/151M mutant in presence of 5 mM ATP by heteropolymeric DNA polymerase assay; design: species or system Human immunodeficiency virus 1; summary of the method: as §2
[10] = Inhibition of HIV1 reverse transcriptase 75I/77L/116Y/151M mutant by heteropolymeric DNA polymerase assay; design: species or system Human immunodeficiency virus 1; summary of the method: as §1
[11] = Inhibition of HIV1 reverse transcriptase 41L/69S-SG/184V/210W/215Y mutant by heteropolymeric DNA polymerase assay; design: species or system Human immunodeficiency virus 1; summary of the method: as §1
[12] = Inhibition of HIV1 reverse transcriptase 75I/77L/116Y/151M/184V mutant in presence of 5 mM ATP by heteropolymeric DNA polymerase assay; design: species or system Human immunodeficiency virus 1; summary of the method: as §2
[13] = molecular target: T1, Human immunodeficiency virus type 1 reverse transcriptase (Human immunodeficiency virus 1, UniProt Q72547); experiment: Inhibition of HIV1 LAI reverse transcriptase wild type LAI by heteropolymeric DNA polymerase assay; summary of the method: as §3
[14] = Inhibition of HIV1 reverse transcriptase 41L/67N/70R/210W/215Y mutant by heteropolymeric DNA polymerase assay; design: species or system Human immunodeficiency virus 1; summary of the method: as §1
[15] = Inhibition of HIV1 reverse transcriptase 75I/77L/116Y/151M/184V mutant by heteropolymeric DNA polymerase assay; design: species or system Human immunodeficiency virus 1; summary of the method: as §1
[16] = Inhibition of HIV1 reverse transcriptase 41L/67N/70R/184V/210W/215Y mutant in presence of 5 mM ATP by heteropolymeric DNA polymerase assay; design: species or system Human immunodeficiency virus 1; summary of the method: as §2
[17] = molecular target: T1, Human immunodeficiency virus type 1 reverse transcriptase; experiment: Inhibition of HIV1 LAI reverse transcriptase wild type in presence of 5 mM ATP by heteropolymeric DNA polymerase assay; summary of the method: as §4
[18] = Inhibition of HIV1 reverse transcriptase 41L/69S-SG/210W/215Y mutant in presence of 5 mM ATP by heteropolymeric DNA polymerase assay; design: species or system Human immunodeficiency virus 1; summary of the method: as §2
[19] = Inhibition of HIV1 pNL4-3 reverse transcriptase 115F mutant in presence of 5 mM ATP by heteropolymeric DNA polymerase assay; design: species or system Human immunodeficiency virus 1; summary of the method: as §2
[20] = molecular target: T1, Human immunodeficiency virus type 1 reverse transcriptase; experiment: Inhibition of HIV1 pNL4-3 reverse transcriptase wild type pNL4-3 in presence of 5 mM ATP by heteropolymeric DNA polymerase assay; summary of the method: as §4
[21] = molecular target: T1, Human immunodeficiency virus type 1 reverse transcriptase; experiment: Inhibition of HIV1 pNL4-3 reverse transcriptase wild type pNL4-3 by heteropolymeric DNA polymerase assay; summary of the method: as §3
[22] = Inhibition of HIV1 reverse transcriptase 41L/69S-SG/210W/215Y mutant by heteropolymeric DNA polymerase assay; design: species or system Human immunodeficiency virus 1; summary of the method: as §1
[23] = Inhibition of HIV1 pNL4-3 reverse transcriptase 115F mutant by heteropolymeric DNA polymerase assay; design: species or system Human immunodeficiency virus 1; summary of the method: as §1

| SMILES | IC50 [1] [nM] | IC50 [2] [nM] | IC50 [3] [nM] | IC50 [4] [nM] | IC50 [5] [nM] | IC50 [6] [nM] | IC50 [7] [nM] | IC50 [8] [nM] | IC50 [9] [nM] | IC50 [10] [nM] | IC50 [11] [nM] | IC50 [12] [nM] | IC50 [13] [nM] | IC50 [14] [nM] | IC50 [15] [nM] | IC50 [16] [nM] | IC50 [17] [nM] | IC50 [18] [nM] | other results |
| --- | --- | --- | --- | --- | --- | --- | --- | --- | --- | --- | --- | --- | --- | --- | --- | --- | --- | --- | --- |
| Nc1nc2c(ncn2[C@H]2CO[C@@H](COP(=O)(O)OP(=O)(O)OP(=O)(O)O)O2)c(=O)[nH]1 | 620 | 1300 | 140 | 120 | 200 | 150 | 260 | 200 | 1200 | 2500 | 140 | 2400 | 180 | 110 | 7200 | 190 | 200 | 340 | – |
| Nc1nc(=O)c2ncn([C@H]3C=C[C@@H](COP(=O)(O)OP(=O)(O)OP(=O)(O)O)C3)c2[nH]1 [CARBOVIR 5'-TRIPHOSPHATE, (-)-] | 5000 | 5500 | 2700 | 1100 | 5500 | 1500 | 6400 | 8400 | 11000 | 6600 | 3400 | 18000 | 680 | 900 | 54000 | 4500 | 900 | 5100 | IC50 [19]: 3600 nM; IC50 [20]: 1800 nM; IC50 [21]: 1200 nM; IC50 [22]: 900 nM; IC50 [23]: 2600 nM |

From ChEMBL document CHEMBL1143844, “Biochemical studies on the mechanism of human immunodeficiency virus type 1 reverse transcriptase resistance to 1-(beta-D-dioxolane)thymine triphosphate” (Antimicrob Agents Chemother, 2007)
